For orientation: apparent Kd means a dissociation constant that holds for the conditions of the assay.

Data on 20 sequences can be found in the EternaBench riboswitch data.

This series concerns MS2 coat protein. Nature of the series: apparent Kd, MS2 coat protein; higher = weaker binding; RNA-MaP array; FMN 200 µM where present. The procedure, abridged:
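Stalled E. coli RNA polymerase produced the designs on Illumina sequencing-chip clusters. SNAP-549-labelled MS2 coat protein was added from 0.7 or 1.5 nM, doubling to 3 µM, without and then with constant ligand, in 100 mM Tris-HCl pH 7.5, 80 mM KCl, 4 mM MgCl2, BSA, DTT, yeast tRNA and Tween-20. The apparent Kd is the median of filtered per-cluster fits of green signal normalised to red-channel RNA signal and control-cluster median Fmax.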

Where [1] appears, read: designed as: OFF switch for flavin mononucleotide, no ligand.
[2] abbreviates: ligand present: flavin mononucleotide, designed as: OFF switch for flavin mononucleotide.
[3] abbreviates: designed as: ON switch for flavin mononucleotide, no ligand.
The mark [4] stands for this setting: ligand present: flavin mononucleotide, designed as: ON switch for flavin mononucleotide.

In the case of “UGAUAGGACAGAGGAUAUACGUGCUAGAGAUACUAGCAAAAUAUCCUCACAUGAGGAUCACCCAUGUAGAAGGCUGUCCUAUCU”, the “apparent Kd” value is, setting by setting: under setting [1], 18 nM; under setting [2], 83.3 nM. Turning to “AAUAUGUUGCAGAAGGCCAUGGUGUGGUAGUGCCUCAUGACAUGAGGAUCACCCAUGUCUGUGAUGGAGGAUAUGCAAUAUAUU”, the “apparent Kd” value is 67.2 nM under setting [1] and 152 nM under setting [2].

“GGCGAAGAGGCUAACAUGAGGAUCACCCAUGUGGACUCAUGGUAGGAUAUGCUGUACAAAGUACAGCAGAAGGGCCGCUGAGCC”: the “apparent Kd” value runs as follows: under setting [3], 146 nM; under setting [4], 663 nM. “UAUGAACAUGAGGAUCACCCAUGUGGAAAGGACACAGGAUAUCAUCUCGCACGUGCGAUAUGAGAAGGGUGAUGGU”: the “apparent Kd” value was found to be 117 nM under setting [3] and 180 nM under setting [4]. Consider “AAAAUCUAUUGAGGAUAUUCAUACACUACGUACGGAGAAGGCAAACAAUCAUGAGGACAUGAGGAUCACCCAUGUUGUGACCAU”, for which the “apparent Kd” value under setting [3] turned out to be 17.6 nM and the “apparent Kd” value under setting [4] came to 10.6 nM. On the same counts, the results for “GUAGCUAUCGGAGGAUAUUCAUGAUACAUGAGGAUCACCCAUGUUAAAAUGGGAGAAGGCCGAUAGCUACAAGAGCGAAAGCUC” are 41.1 nM and 8.01 nM. Consider “AGUACUACAGGAUAUACAUGAGUGAUACUCAUAUCCCUACUACAUGAGGAUCACCCAUGUAGAAGGGUAGUACA”, for which the “apparent Kd” value under setting [1] was 11.7 nM and the “apparent Kd” value under setting [2] came out at 10.1 nM. Take “ACAUGAGGAUCACCCAUGUUAAGCGAGGAUAUUUGACUGCACAUGAGGUUCGCCCAUGUCCUGCCGAAGAAGGUGCGAAUAAUU”: the “apparent Kd” value is, setting by setting: under setting [3], 54.2 nM; under setting [4], 17.6 nM.

Regarding “CUUCUCAGAGUCAGGAUAUAGUCGAAAGGGCUAGACUAGAAGGGACAUGAGGAUCACCCAUGUAAAAUAUCAAA”, the “apparent Kd” value runs as follows: under setting [1], 19.2 nM; under setting [2], 29.8 nM. On to “GAAUACCUAGGAUAUACAUGAGGAUCACCCAUGUUAAUAUUUGCAUAUUCAUCCUCUGGUAGAAGGAGGAAACU”, for which the “apparent Kd” value turned out to be 16.1 nM under setting [1] and 14.6 nM under setting [2]. “UUAGAUUAUUGAGGAUAUGGUUAUUUUUAUUAACCAGAAGGCAAACUCAACAUGAGGAUCACCCAUGUAUAAAGGGUAUUAGUU”: the “apparent Kd” value stood at 84.9 nM under setting [1] and 82.7 nM under setting [2]. With “UCAAUCAUGUAAGGAUAUGCAGCCGAAACGGCUGCAGAAGGUACUAUAAUUACAUGAGGAUCACCCAUGUUAUAAAAUUUAUAU”, the “apparent Kd” value amounted to 169 nM under setting [3] and 35.2 nM under setting [4]. Turning to “AGGUAAGACUUAAUUGUGCUGGUGAGAAGGCAAAUGGUUGUGAUUAACAUGAGGAUCACCCAUGUUGAGGAUAUCAUCGGUAUC”, the “apparent Kd” value under setting [2] is 62.9 nM.

With “AGUGGGUGUGAUAAAUAGUGGAAGUAGGAUAUGGGCUUACAUGAGGAUCACCCAUGUAUACAGCGCCAGAAGGACUGGACUGUA”, the “apparent Kd” value reads like this: under setting [3], 75.3 nM; under setting [4], 34.6 nM. On the same counts, the results for “ACAUACAUUCGAGGAUAUCGGUGAGAAAUUUUACGAGAAGGCGAUUCAUGAUUUAUUAUUUUGGACAUGAGGAUCACCCAUGUA” are 83.5 nM and 34.1 nM. For “CUAUGAGCGAUAGGAUAUACUGAGAUUGAGUGGGUAGAAGGAUCGAUAGUGUAGAAGACAUGAGGAUCACCCAUGUUACGGGUU”, the “apparent Kd” value under setting [3] is 892 nM and the “apparent Kd” value under setting [4] stood at 290 nM. Consider “CUCAUGUGAGGAUAUCAGUAGUAAAAAAAUAAAAUUACUACUGAGAAGGCACAUGAGGAUCACCCAUGUGCCAA”, for which the “apparent Kd” value reads like this: under setting [1], 16.1 nM; under setting [2], 28.6 nM.

In the case of “GAGCGAAAGCUCAAUGUCGAUAGCAGAAGGACACAUGAUAACAUGAAAACAUGAGGAUCACCCAUGUAGGAUAUGCUAUCGACU”, the “apparent Kd” value was found to be 8.57 nM under setting [1] and 13.9 nM under setting [2]. Consider “UGCGUGGUCACAGGAUAUGCAAGAUAAACUUUAGCAGAAGGGUGAUCAAUCAGCUCAAUACCACAUGAGGAUCACCCAUGUCUA”, for which the “apparent Kd” value under setting [3] stood at 53.4 nM and the “apparent Kd” value under setting [4] stood at 258 nM. On the same counts, the results for “GCAUACAUUCGAGGAUAUCGGUGAACAAAUUAACGAGAAGGCGAUAGAAUGUUUCAUCUUAUGAACAUGAGGAUCACCCAUGUA” are 39.3 nM and 27.9 nM.
